Many of the other results were omitted from the sample, so hits are more common in it than they were.
T cruzi HTS – intracellular Trypanosoma cruzi inhibition; 4.9% of 22,000 active; intracellular Trypanosoma cruzi in host cells, plate reader; AID 651903; activity score (inhibition), % at 5.01 µM; in the data active = activity score above about 55%; inconclusive = no clear call, values can overlap the other calls;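 note: parasites and compound incubated about four days before reading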
INS-1E ATP HTS – preserves ATP levels in cytokine-treated INS-1E cells; INS-1E cytokine-induced death, ATP luminescence, 48 h; normalised: neutral wells 0, positive control 100; AID 488910; 0.1% of 20,000 active; protection from cytokine-induced ATP loss, % at 10 µM;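 active = mean replicate protection from cytokine-induced ATP loss at least 50% and at least 75% of replicates each reaching 50%; inconclusive = meets only one of the two criteria, mean or replicate share; inactive = fails both the mean and replicate share criteria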
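Test system: INS-1E rat cells | Quantity: 8000 cells per well | Medium: Phenol-red-free RPMI with 5% fetal bovine serum | Reagent: Cytokine cocktail of IFN-γ, TNF-α and IL-1β | Doses: One compound concentration, pin transfer | Timing: 48 h co-treatment, 10 min post-lysis read | Technique: Luminescent ATP assay (CellTiter-Glo)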
A1 apoptosis 2 – blocks A1, raising caspase activity; caspase activation, % (concentration not given with the values); 24,000 tested, under 10 active; MEF A1-2A-BIM cells, caspase-Glo luminescence, 3 h; percent of clofoctol response, DMSO zero; in the data active = caspase activation above about 5.9%; inconclusive = no clear call, values can overlap the other calls; inactive = below about 2.2%
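Test system – A1-2A-BIM-expressing MEF cells · Input – 2500 cells/well · Medium – RPMI-1640 growth medium with 10% FBS · Compound dosing – 50 nL pinned compound · Timing – 3 h compound exposure at 37 °C · Technique – Caspase-Glo luminescence (DEVD substrate) · Evaluation – Caspase-3/7 activity from luminescence increase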
Numbers stand for hits; i = inactive; ? = inconclusive; nt = no result shown.

SMILES	T cruzi HTS	INS-1E ATP HTS	A1 apoptosis 2
C[C@@H]1CN([C@@H](C)CO)C(=O)c2cc(NC(=O)Nc3ccc(C(F)(F)F)cc3)ccc2O[C@@H]1CN(C)CC1CCCCC1	70	i	i
COc1ccc(S(=O)(=O)Nc2ccc3c(c2)C(=O)N([C@@H](C)CO)C[C@@H](C)[C@@H](CN(C)S(=O)(=O)c2ccc(OC)cc2)OCCCC[C@@H](C)O3)cc1	nt	nt	i
COc1ccc(S(=O)(=O)N(C)C[C@@H]2Oc3c(NC(=O)C4CCOCC4)cccc3C(=O)N([C@H](C)CO)C[C@@H]2C)cc1	i	i	i
Cc1ccc(S(=O)(=O)N(C)C[C@@H]2Oc3c(NC(=O)c4cc(C)nn4C)cccc3C(=O)N([C@H](C)CO)C[C@@H]2C)cc1	i	i	i
C[C@@H]1CN([C@@H](C)CO)C(=O)Cc2cc(NS(=O)(=O)c3ccccc3)ccc2O[C@@H]1CN(C)Cc1ccc(C(F)(F)F)cc1	i	i	i
C[C@H](CO)N1C[C@H](C)[C@@H](CN(C)Cc2ccc(C(=O)Nc3ccccc3N)cc2)Oc2c(NC(=O)c3cnccn3)cccc2C1=O	75	i	i
COc1ccc(NC(=O)Nc2ccc3c(c2)C(=O)N([C@H](C)CO)C[C@@H](C)[C@H](CN(C)C(=O)Nc2ccc(F)cc2)O3)cc1	i	i	nt
C[C@@H]1CN([C@@H](C)CO)C(=O)Cc2cc(NC(=O)NC3CCCCC3)ccc2O[C@@H]1CN(C)Cc1ccc(Cl)c(Cl)c1	i	i	nt
C[C@@H]1CN([C@H](C)CO)C(=O)c2cccc(NC(=O)CCCCCC(=O)Nc3ccccc3N)c2O[C@@H]1CN(C)Cc1ccc(C(F)(F)F)cc1	i	i	i
C[C@@H]1CN([C@H](C)CO)C(=O)c2cccc(NC(=O)c3ccncc3)c2O[C@H]1CN(C)Cc1ccc(C(=O)O)cc1	i	i	i
Cc1noc(C)c1NC(=O)N(C)C[C@@H]1OCCCC[C@@H](C)Oc2ccc(NS(=O)(=O)c3cccs3)cc2C(=O)N([C@H](C)CO)C[C@@H]1C	i	i	i
C[C@@H]1CN([C@H](C)CO)C(=O)Cc2cc(NS(=O)(=O)c3ccc(Cl)cc3)ccc2O[C@@H]1CN(C)Cc1ccc(Cl)c(Cl)c1	67	i	nt
C[C@@H]1CCCCO[C@H](CN(C)C(=O)NC2CCCCC2)[C@@H](C)CN([C@@H](C)CO)C(=O)c2cc(NC(=O)c3ccccc3)ccc2O1	nt	nt	i
C[C@@H]1CN([C@H](C)CO)C(=O)Cc2cc(NC(=O)Nc3cccc4ccccc34)ccc2O[C@@H]1CN(C)Cc1ccc(Oc2ccccc2)cc1	69	i	i
O=C(CCCCCCC(=O)NO)N=NC=C1C=CN(O)C=C1	nt	nt	i
COc1ccc(NC(=O)Nc2ccc3c(c2)CC(=O)N([C@H](C)CO)C[C@@H](C)[C@@H](CN(C)Cc2ccc(-c4ccccc4)cc2)O3)cc1	72	i	nt
Cc1noc(C)c1NC(=O)Nc1ccc2c(c1)CC(=O)N([C@H](C)CO)C[C@H](C)[C@H](CN(C)S(=O)(=O)c1ccccc1)O2	i	i	i
C[C@H](CO)N1C[C@H](C)[C@@H](CN(C)CC2CCCCC2)Oc2ccc(NC(=O)Nc3ccc(F)cc3)cc2CC1=O	nt	nt	i
COCCOC(=O)N1C(=O)[C@@]2(c3cc(C#CCCO)ccc31)[C@H](c1ccccc1OCCO)N1[C@H](c3ccccc3)[C@H](c3ccccc3)OC(=O)[C@H]1[C@@H]2C(=O)N1CCc2cc(OC)c(OC)cc2C1	nt	nt	i
COc1ccc(S(=O)(=O)N(C)C[C@@H]2OCCCC[C@@H](C)Oc3ccc(NC(=O)Nc4ccccc4)cc3C(=O)N([C@H](C)CO)C[C@@H]2C)cc1	i	i	nt
C[C@@H]1CN([C@H](C)CO)C(=O)c2cccc(NC(=O)CCCCCC(=O)Nc3ccccc3N)c2O[C@@H]1CN(C)CC1CC1	i	i	i
C[C@@H]1CN([C@@H](C)CO)C(=O)c2cc(NS(=O)(=O)c3ccc(F)cc3)ccc2O[C@@H]1CN(C)Cc1ccc(C(=O)Nc2ccccc2N)cc1	i	i	nt
C[C@@H]1CN([C@H](C)CO)C(=O)Cc2cc(NS(=O)(=O)c3ccccc3)ccc2O[C@H]1CN(C)Cc1ccc(Oc2ccccc2)cc1	i	i	nt
C[C@H]1CN([C@@H](C)CO)C(=O)c2cc(NC(=O)Nc3ccccc3)ccc2O[C@H]1CN(C)Cc1ccc2c(c1)OCO2	52	nt	nt
C[C@@H]1CN([C@@H](C)CO)C(=O)c2cccc(NC(=O)c3nc4ccccc4s3)c2O[C@@H]1CN(C)Cc1ccc(C(=O)O)cc1	i	i	nt
SMILES	T cruzi HTS	INS-1E ATP HTS	A1 apoptosis 2
COc1ccc(NC(=O)N(C)C[C@H]2OCCCC[C@@H](C)Oc3ccc(NC(=O)NC4CCCCC4)cc3C(=O)N([C@H](C)CO)C[C@@H]2C)cc1	i	i	nt
CC(C)NC(=O)Nc1ccc2c(c1)C(=O)N([C@@H](C)CO)C[C@H](C)[C@@H](CN(C)Cc1ccc(C(=O)Nc3ccccc3N)cc1)O2	58	i	nt
C[C@H](CO)N1C[C@H](C)[C@H](CN(C)Cc2ccc(C(=O)O)cc2)Oc2c(NC(=O)c3cnccn3)cccc2C1=O	i	i	i
C[C@@H]1CCCCO[C@H](CN(C)Cc2ccc(Cl)c(Cl)c2)[C@@H](C)CN([C@@H](C)CO)C(=O)c2cc(NS(=O)(=O)c3ccc(F)cc3)ccc2O1	nt	nt	i
C[C@H]1CN([C@@H](C)CO)C(=O)c2cc(NC(=O)Nc3ccc(F)cc3)ccc2O[C@@H]1CN(C)Cc1ccc(C(F)(F)F)cc1	i	i	i
C[C@H](CO)N1C[C@H](C)[C@@H](CN(C)S(=O)(=O)c2ccc(F)cc2)Oc2ccc(NS(=O)(=O)c3ccc(F)cc3)cc2C1=O	i	nt	nt
CCCN(C)C[C@@H]1OCCCC[C@@H](C)Oc2ccc(NS(=O)(=O)c3ccc(OC)cc3)cc2C(=O)N([C@@H](C)CO)C[C@@H]1C	nt	nt	i
C[C@@H]1CN([C@@H](C)CO)C(=O)Cc2cc(NC(=O)C3CCCCC3)ccc2O[C@@H]1CN(C)Cc1ccc(C(F)(F)F)cc1	i	i	i
C[C@H]1CN([C@@H](C)CO)C(=O)Cc2cc(NC(=O)Nc3cccc4ccccc34)ccc2O[C@@H]1CN(C)CC1CCCCC1	76	i	i
C[C@@H]1CN([C@H](C)CO)C(=O)Cc2cc(NC(=O)Cc3ccccc3)ccc2O[C@@H]1CN(C)Cc1ccc(Cl)c(Cl)c1	76	i	i
O=C1O[C@@H](c2ccccc2)[C@@H](c2ccccc2)N2[C@@H](c3ccc(OCCO)cc3)[C@]3(C(=O)Nc4ccc(C#CC5(O)CCCCCC5)cc43)[C@@H](C(=O)O)[C@H]12	nt	nt	i
C[C@H]1CN([C@@H](C)CO)C(=O)c2cccc(NC(=O)c3nc4ccccc4s3)c2O[C@H]1CN(C)Cc1ccc2c(c1)OCO2	57	i	nt
C[C@H]1CN([C@@H](C)CO)C(=O)c2cccc(NC(=O)c3nc4ccccc4s3)c2O[C@@H]1CN(C)Cc1ccc(C(F)(F)F)cc1	64	i	nt
C[C@H](CO)N1C[C@H](C)[C@H](CN(C)S(=O)(=O)c2ccc(Cl)cc2)Oc2ccc(NS(=O)(=O)c3ccc(F)cc3)cc2C1=O	63	i	i
C[C@@H]1CCCCO[C@@H](CN(C)Cc2ccccc2)[C@@H](C)CN([C@H](C)CO)C(=O)c2cc(NC(=O)Nc3cccc4ccccc34)ccc2O1	57	i	i

Compound activity deposited in PubChem BioAssay by Broad Institute.
